Results from different studies.
Protocols differ between the studies behind these lines.
Target: Tyrosine-protein kinase ITK/TSK (ITK, Homo sapiens, UniProt Q08881)
One construct used (Q08881 1-620): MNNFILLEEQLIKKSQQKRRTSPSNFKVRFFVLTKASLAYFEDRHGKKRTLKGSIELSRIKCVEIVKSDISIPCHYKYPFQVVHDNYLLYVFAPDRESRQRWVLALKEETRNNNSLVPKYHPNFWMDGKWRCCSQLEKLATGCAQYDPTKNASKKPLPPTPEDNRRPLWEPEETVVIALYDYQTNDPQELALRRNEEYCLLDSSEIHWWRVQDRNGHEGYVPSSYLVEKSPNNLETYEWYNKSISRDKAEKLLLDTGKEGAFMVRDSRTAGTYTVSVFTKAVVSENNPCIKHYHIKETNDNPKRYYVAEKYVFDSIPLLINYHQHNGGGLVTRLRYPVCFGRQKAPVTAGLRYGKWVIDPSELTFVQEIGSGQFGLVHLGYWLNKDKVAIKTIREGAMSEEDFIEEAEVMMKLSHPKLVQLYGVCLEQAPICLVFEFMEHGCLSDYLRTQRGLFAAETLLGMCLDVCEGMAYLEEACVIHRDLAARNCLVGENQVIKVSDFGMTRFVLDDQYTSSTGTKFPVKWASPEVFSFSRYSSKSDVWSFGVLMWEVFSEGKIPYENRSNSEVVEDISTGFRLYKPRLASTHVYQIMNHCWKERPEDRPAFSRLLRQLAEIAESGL

| SMILES | read-out | method | tested at | remaining binding |
| --- | --- | --- | --- | --- |
| CN(C)c1nccc(-c2cnn3ncccc23)n1 | binding | – | 1 µM | 100% |
| O=C(NCCCN1CCOCC1)c1ccc(Nc2nccc(-c3cc4ccccc4s3)n2)cc1 | binding | competition with immobilised ligand | 1 µM | 100% |
| Cc1nccc(COC(=O)N2C[C@@H]3[C@@H](CNC(=O)c4ccc5[nH]nnc5c4)[C@@H]3C2)n1 | cell-free assay | competition with immobilised ligand | 1 µM | 100% |
| O=C(c1ccc(Nc2nccc(-c3cc4ccccc4s3)n2)cc1)N1CCC(N2CCCC2)CC1 | binding | competition with immobilised ligand | 1 µM | 96% |
| COc1ncc2cc3ccccc3nc2c1C#N | cell-free assay | competition with immobilised ligand | 5 µM | 97% |
| CCC(=N\O)/C(C)=C/c1ccc(F)cc1 | cell-free assay | competition with immobilised ligand | 1 µM | 90% |
| CN(C)c1ncc(F)c(-c2cnn3ncccc23)n1 | binding | – | 1 µM | 100% |
| O=C(c1ccc(Nc2ncc(Cl)c(-c3ccc(Cl)s3)n2)cc1)N1CCC(N2CCCC2)CC1 | binding | competition with immobilised ligand | 1 µM | 29% |
| COc1cnc(Nc2cccc(S(N)(=O)=O)c2)nc1N1CCN(c2ccccc2)CC1 | binding | competition with immobilised ligand | 1 µM | 95% |
| Nc1ncc2c(n1)-c1c([nH]c3ccc(C#CC4CC4)cc13)CCCC2 | binding | competition with immobilised ligand | 1 µM | 92% |
| O=C(NCC1CCOCC1)c1n[nH]cc1NC(=O)c1c(F)cccc1F | binding | competition with immobilised ligand | 1 µM | 100% |
| Cc1cnn2ncc(-c3ccnc(N(C)C)n3)c2c1 | binding | – | 1 µM | 100% |
| C[C@H](c1ccnc(Nc2nc3ccc(-c4cc(N(C)C)ncn4)cc3[nH]2)c1)N1CCN(C(=O)CC(F)(F)F)CC1 | cell-free assay | competition with immobilised ligand | 0.1 µM | 100% |
| COc1cnc(Nc2cccc(S(N)(=O)=O)c2)nc1N1CCN(c2ccccc2)C(=O)C1 | binding | competition with immobilised ligand | 1 µM | 100% |
| N[C@H]1CCN(c2nccc(-c3cnn4ncccc34)n2)C1 | binding | – | 1 µM | 100% |
| CC(=O)C1=C(C)N(c2cccc(C(F)(F)F)c2)C(=O)N[C@@H]1c1ccc(C#N)nc1 | cell-free assay | competition with immobilised ligand | 1 µM | 90.4% |
| C[C@H]1CCN(c2nccc(-c3cnn4ncccc34)n2)C1 | binding | – | 1 µM | 93% |
| Cn1nc(C(=O)NCc2ccc(C(=O)O)cc2)cc1-c1ccc2[nH]ccc2c1 | cell-free assay | competition with immobilised ligand | 0.1 µM | 85% |
| CC1CCCN1c1nccc(-c2cnn3ncccc23)n1 (centres unmarked) | binding | – | 1 µM | 100% |
| CCC(=O)N[C@@H]1CC[C@H](C(=O)N(C)c2ccc(-c3nc4ccccc4o3)cc2)C1 | cell-free assay | competition with immobilised ligand | 1 µM | 100% |
